Screening data: PubChem, several laboratories
Compounds with a hit are over-represented: about 1.9% of the library has one in this group of screens.
NR1D1 modulator: modulators of Rev-erb alpha DNA binding, primary screen, biochemical, FITC-DNA, fluorescence polarization, uHTS; Rev-erbα–FITC-DNA binding, 90 min; activity, % at 10 µM; hit rate 0.79% among 370,000; AID 1259318, 2017;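 active = activity above about 14%, limit read from the data; passing the limit was not always enough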
Target sequence (P20393 whole entry, looked up): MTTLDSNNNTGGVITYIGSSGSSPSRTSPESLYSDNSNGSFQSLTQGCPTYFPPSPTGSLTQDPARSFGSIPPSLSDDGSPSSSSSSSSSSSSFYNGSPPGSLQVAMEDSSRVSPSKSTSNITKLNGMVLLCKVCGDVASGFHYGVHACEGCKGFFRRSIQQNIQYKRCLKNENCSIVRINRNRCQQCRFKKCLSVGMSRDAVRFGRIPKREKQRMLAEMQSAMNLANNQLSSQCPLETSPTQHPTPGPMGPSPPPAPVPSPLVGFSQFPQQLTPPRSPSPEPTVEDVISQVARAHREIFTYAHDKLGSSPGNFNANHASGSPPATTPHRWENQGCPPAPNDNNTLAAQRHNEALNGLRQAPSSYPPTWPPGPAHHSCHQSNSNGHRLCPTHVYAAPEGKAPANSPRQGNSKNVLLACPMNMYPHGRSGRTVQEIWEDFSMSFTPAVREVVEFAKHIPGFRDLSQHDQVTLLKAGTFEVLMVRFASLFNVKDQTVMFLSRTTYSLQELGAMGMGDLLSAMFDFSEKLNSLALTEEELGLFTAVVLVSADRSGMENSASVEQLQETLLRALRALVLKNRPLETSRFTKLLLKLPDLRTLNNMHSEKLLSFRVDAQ
Rce1 inh: yeast Rce1p protease inhibitors, primary screen, biochemical, fluorescence, cell-free homogeneous. CAAX prenyl protease 2 (Saccharomyces cerevisiae (strain ATCC 204508 / S288c)), Q03530. yeast membranes, quenched prenylated peptide cleavage fluorescence. calls only. hit rate 0.27% among 290,000. AID 2563, 2010;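 active = fall in fluorescence gain of 50% or more versus controls, with final raw signal at or below 3038400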
CR mimetic SO: reduction of superoxide in aged yeast, primary screen, HTS. S. cerevisiae aged cells, superoxide DHE fluorescence; hits give low values. superoxide response (% of plate mean), % at 10 µM. hit rate 0.18% among 330,000. AID 2690, 2010;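 active = superoxide response under a set limit, about three screen SD below normal, cut at about 65% in these data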;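 note: yeast aged for seven days with compound at 30 °C before DHE staining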
PG9 Ab binder: binders of HIV-1 gp120 antibody PG9, primary screen, biochemical, TR-FRET | TR-FRET gp120-PG9 antibody binding | inhibition, % at 6.7 µM | hit rate 0.43% among 360,000 | AID 624416, 2012; in the data active = inhibition above about 8.5%
MIN6 prolif: inducers of MIN6 beta-cell proliferation, primary screen, ATP luminescence, uHTS | hit rate 0.29% among 330,000 | proliferation, % at 10 µM | AID 2380, 2010 | MIN6 cells proliferation, ATPlite luminescence, 48 h; cells starved in 0.2% serum; 100% = growth in 10% serum;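 active = compounds whose signal lies at least 3.5 SD above the mean of all wells on their plate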
UCH37 DUB inh: inhibitors of human UCH37 deubiquitinase, primary screen, biochemical, Ub-AMC cleavage, fluorescence; hit rate 0.33% among 330,000; purified proteasome/UCH37; inhibition, % (test concentration not listed); AID 588478, 2011; Ubiquitin carboxyl-terminal hydrolase isozyme L5 (Homo sapiens), Q9Y5K5;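 active = mean inhibition over replicate wells above about 20%, limit read from the data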
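Material: human UCH37 enzyme supplied as purified proteasome complex / Amount: 0.15 nM proteasome as dispensed / Buffer or medium: pH 7.4 Tris-HCl (50 mM) with ovalbumin, ATP-MgCl2, DTT / Times: preincubation 30 min, reaction 25 min, room temperature / Technique: AMC fluorescence from Ub-AMC cleavage, excitation 355 nm, emission 460 nm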
NR1D1 mod conf: modulators of Rev-erb alpha DNA binding, confirmation, biochemical, FITC-DNA, fluorescence polarization, single point | shares compounds with NR1D1 modulator | 90 min | activation, % at 25 µM | hit rate 61% among 3,000 | AID 1259319, 2017;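 active = activation at or above a set limit, or at least 3 SD above the negative control mean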
RORg counter: modulation of RORgamma DNA binding, dose response, counter-screen for Rev-erb alpha modulator project, biochemical, fluorescence polarization, FITC-DNA; hit rate 8% among 910; shares compounds with NR1D1 modulator; purified RORgamma protein-FITC-DNA binding; IC50, µM;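 active = Compounds whose fitted half-maximal concentration for disrupting protein-DNA binding is below 10 micromolar; the record names Rev-erb in its text, so the target is in doubt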
Large screens that a line does not name were inactive (follow-up assays come after a bar, where shown).

Cc1sc(NC(=O)c2oc3ccccc3c2C)c(C#N)c1C	NR1D1 modulator 226 (no result: PG9 Ab binder) | NR1D1 mod conf 283
Cc1ccc2c(COC(=O)c3n[nH]c4ccccc34)cc(=O)oc2c1	NR1D1 modulator 17 | NR1D1 mod conf inactive
Cc1cc(C)c2c(n1)nn1c(N3CCN(c4ccccc4C)CC3)cc(C)nc21	NR1D1 modulator 71 (no result: Rce1 inh) | NR1D1 mod conf 26
O=C(Cn1c(=S)[nH]c2ccccc2c1=O)N1CCN(c2ccccc2)CC1	NR1D1 modulator 40 | NR1D1 mod conf 24
COc1ccc2c(c1)c(/C=C/c1cc[n+](C)cc1)cn2C	NR1D1 modulator 100 | NR1D1 mod conf 79 | RORg counter inactive
CC(=O)c1cccc(Nc2c([N+](=O)[O-])c(=O)oc3ccccc23)c1	none
COc1ccccc1CN1C[C@@H]2C[C@@H](c3ccc(C)cc3)N3CCC[C@@]23C1=O	none
COc1ccc(C(C)=NN=C(N)N)c(OC)c1	none (no result: NR1D1 modulator, Rce1 inh, CR mimetic SO, PG9 Ab binder, MIN6 prolif)
CCC(=NN=C(CC)c1ccc(O)cc1)c1ccc(O)cc1	none (no result: NR1D1 modulator, Rce1 inh, CR mimetic SO, PG9 Ab binder, MIN6 prolif)
CC(=O)c1cc(NC(=O)c2cccc(C(F)(F)F)c2)c(=O)oc1/C=C/N(C)C	NR1D1 modulator 20 | NR1D1 mod conf inactive
COC(=O)c1cc(NC(=O)c2ccccc2)c(=O)oc1/C=C/Nc1ccc(Oc2ccccc2)cc1	NR1D1 modulator 33 (no result: CR mimetic SO) | NR1D1 mod conf inactive
CC[n+]1ccc(/C=C/c2c[nH]c3ccccc23)cc1	NR1D1 modulator 134 (no result: UCH37 DUB inh) | NR1D1 mod conf 131 | RORg counter inactive
O=C(NN=Cc1ccc(Sc2ccccn2)o1)c1cccc(Br)c1	none (no result: NR1D1 modulator, Rce1 inh, CR mimetic SO, PG9 Ab binder, MIN6 prolif)
CCCOc1ccc(C2C(C(=O)c3cc4ccccc4o3)=C(O)C(=O)N2c2cc(C)on2)cc1 (centres undefined)	none (no result: UCH37 DUB inh)
O=C(CCl)N1c2ccccc2Oc2ccc3ccccc3c21	NR1D1 modulator 15 (no result: Rce1 inh, CR mimetic SO, MIN6 prolif) | NR1D1 mod conf inactive
CCOC(=O)c1sc(Nc2nc(C)cc(OC)n2)nc1C	NR1D1 modulator 15 | NR1D1 mod conf inactive
CN(C)C(=O)CSc1nc(-c2cccs2)c(-c2cccs2)[nH]1	NR1D1 modulator 22 (no result: Rce1 inh) | NR1D1 mod conf 24
CCOC(=O)c1sc(NC(=O)c2ccccc2OCC)nc1C	NR1D1 modulator 36 | NR1D1 mod conf inactive
CCOC(=O)c1sc(NC(=O)CCc2ccc(OC)cc2)nc1C	NR1D1 modulator 27 | NR1D1 mod conf inactive
CC(C)OCCCNC(=O)c1ccc2c(=O)n(Cc3ccc4c(c3)OCO4)c(=S)[nH]c2c1	none
Cc1cc(=O)oc2cc(NC(=O)c3c(Cl)cnn3C)ccc12	NR1D1 modulator 21 | NR1D1 mod conf inactive
O=C(O)c1cccc(Nc2cc(Cl)c3nonc3c2[N+](=O)[O-])c1	none
COc1ccc(-c2c(C#Cc3ccsc3)c3cc(-c4ccc5c(c4)OCO5)ccc3n2C)cc1	NR1D1 modulator 21 (no result: Rce1 inh) | NR1D1 mod conf 30
CCc1nc(Nc2ccc3c(c2)OCO3)c2oc3ccccc3c2n1	none (no result: UCH37 DUB inh)
COc1ccc(N(C(=O)c2snc(C(N)=O)c2N)C(C(=O)NCc2ccccc2)c2ccc(O)cc2)cc1OC (centres undefined)	none (no result: CR mimetic SO)
CCC(C(=O)Nc1nnc(-c2ccco2)s1)c1ccccc1 (centres undefined)	NR1D1 modulator 15 | NR1D1 mod conf inactive
O=C(C1CCC(Cn2c(=S)[nH]c3ccccc3c2=O)CC1)N1CCN(c2ccccc2)CC1 (centres undefined)	none
CCCC(=NNC(=O)c1ccco1)c1ccc(Cl)s1	none (no result: NR1D1 modulator, Rce1 inh, CR mimetic SO, PG9 Ab binder, MIN6 prolif)
